Calls of active or inactive are those of the source.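 Rule for the calls, unless noted: active = GFP response above 150% of the DMSO level; inconclusive = fewer than 70 events counted for a yeast strain; inactive = the rest.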
Experiments:
[1] = RPL19A-GFP modulators, yeast TOR pathway, confirmation, cell-based, S. cerevisiae, flow cytometry, cherry picks, mother/daughter gates (AID 2270;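 active = GFP response below 50% of the DMSO control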); conditions: S. cerevisiae RPL19A-GFP strain, 3 h, at 10 µM, stronger effect = lower value, 100 = same GFP as DMSO wells
[2] = LAP4-GFP expression modulators in yeast, confirmation, cell-based, cherry picks, flow cytometry, mother/daughter gates (AID 2271;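 active = GFP response above 150% of the DMSO control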;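 note: ratio of sample to DMSO plate mean so 100% equals DMSO level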); conditions: S. cerevisiae LAP4-GFP strain, 3 h, at 10 µM, stronger effect = higher value, 100 means same as DMSO control
Outline: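 Measured by: GFP by flow cytometry. Test system: GFP-fusion yeast strain. Input: yeast cells seeded at OD600 of 0.2. Timing: 30 °C, 3 h compound incubation, rotating. Buffer or medium: synthetic complete medium for yeast. Benchmarks: DMSO-only negative wells, rapamycin 400 ng/mL positive wells. Compound: 10 µM single dose.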

[3] = modulators of MEP2-GFP levels in yeast, confirmation, S. cerevisiae, flow cytometry GFP, cherry picks (AID 2272;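 active = GFP response above 150% of the DMSO control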;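 note: ratio of well signal to plate DMSO mean so 100% equals DMSO level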); conditions: S. cerevisiae MEP2-GFP strain, 3 h, at 10 µM, stronger effect = higher value
[4] = AGP1-GFP expression modulators, hit retest, confirmation, cell-based, flow cytometry, S. cerevisiae, cherry picks (AID 2273);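 note: median GFP channel fluorescence over the whole cell population gate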; conditions: S. cerevisiae AGP1-GFP strain, 3 h, at 10 µM
[5] = modulators of CIT2-GFP expression in yeast, confirmation, S. cerevisiae, GFP fusion, cherry picks, mother/daughter gates (AID 2274); conditions: S. cerevisiae CIT2-GFP strain, flow cytometry, 3 h, at 10 µM, stronger effect = higher value
[6] = measured here: daughter cell gate
[7] = measured here: mother cell gate
[8] = measured here: daughter cell gate response
[9] = measured here: mother cell gate response

Row | Compound | GFP response vs DMSO [1] | GFP response vs DMSO [1, 6] [%] | GFP response vs DMSO [1, 7] [%] | GFP response relative to DMSO [2] | GFP response relative to DMSO [2, 8] [%] | GFP response relative to DMSO [2, 9] [%] | GFP response vs DMSO [3] | GFP response, % of DMSO [4] | GFP response, % of DMSO [5] | GFP response, % of DMSO [5, 6] [%] | GFP response, % of DMSO [5, 7] [%]
1 | COc1cccc(-c2nnc(NC(=O)c3ccc(S(=O)(=O)N(CC(C)C)CC(C)C)cc3)o2)c1 | 99.7% (inactive) | 99.8 | 100 | 98.8% (inactive) | 97.9 | 97.5 | 102% (inactive) | 101% (inactive) | 102% (inactive) | 102 | 101
2 | O=C(O)c1ccn2c(C(=O)c3ccc(Cl)cc3)c(-c3ccccc3)cc2c1 | 96.2% (inactive) | 92.3 | 99.8 | 114% (inactive) | 107 | 115 | 104% (inactive) | 94.7% (inactive) | 92.1% (inactive) | 89 | 92.1
3 | Cc1ccc(Cl)cc1N1CCN(C(=O)CSc2ccsc2[N+](=O)[O-])CC1 | 98% (inactive) | 97.4 | 97.8 | 97% (inactive) | 95.9 | 96.2 | 101% (inactive) | 99.4% (inactive) | 100% (inactive) | 99.2 | 99.3
4 | O=c1c2ccccc2nc(-c2ccccc2)n1CCN1CCOCC1 | 101% (inactive) | 102 | 101 | 97% (inactive) | 97.5 | 98.4 | 101% (inactive) | 106% (inactive) | 98.8% (inactive) | 95.6 | 96.8
5 | CC1CCCN(CCCNC(=O)C2CCN(S(=O)(=O)N3CCC4(CC3)OCCO4)CC2)C1 (configuration not stated) | 96.4% (inactive) | 96.1 | 98.5 | 97.9% (inactive) | 97.6 | 96.1 | 96.2% (inactive) | 98.9% (inactive) | 105% (inactive) | 106 | 106
6 | Cc1ccc(C)c(NC(=O)c2ccccc2O)c1 | 98.5% (inactive) | 97 | 97.8 | 108% (inactive) | 99 | 112 | 101% (inactive) | 97.3% (inactive) | 93.1% (inactive) | 95.8 | 96
7 | COc1ccc(C(=O)c2no[n+]([O-])c2C(=O)c2ccc(OC)cc2)cc1 | 90.1% (inactive) | 83.3 | 86.6 | 149% (inactive) | 134 | 153 | 94.1% (inactive) | 92.9% (inactive) | 82.6% (inactive) | 77.1 | 73.6
8 | Cc1ccc(C(=O)Oc2oc(-c3ccco3)nc2C=Nc2ccc(Cl)cc2)cc1 | 102% (inactive) | 98.3 | 98.8 | 207% (active) | 168 | 205 | 110% (inactive) | 93.8% (inactive) | 106% (inactive) | 111 | 98
9 | COc1cc(/C=C2\C(=O)ON=C2c2ccc(Cl)cc2)ccc1O | 105% (inactive) | 106 | 99.4 | 126% (inactive) | 122 | 128 | 102% (inactive) | 100% (inactive) | 108% (inactive) | 114 | 99.8
10 | Nc1cccc(C(=O)Nc2ccccc2Cl)c1 | 99.8% (inactive) | 99.1 | 98.9 | 97.9% (inactive) | 97.6 | 98.3 | 100% (inactive) | 93.5% (inactive) | 103% (inactive) | 103 | 101
11 | COC(=O)Nc1c(-c2ccccc2)nc2ccc(C)cn12 | 101% (inactive) | 98.7 | 102 | 96.2% (inactive) | 97.2 | 98.3 | 102% (inactive) | 103% (inactive) | 104% (inactive) | 101 | 107
12 | CN(Cc1ccccc1)S(=O)(=O)c1ccc(C(=O)Nc2nnc(C3CC3)o2)cc1 | 103% (inactive) | 102 | 105 | 98.2% (inactive) | 99.1 | 97.3 | 96.8% (inactive) | 99.2% (inactive) | 102% (inactive) | 103 | 102
13 | CCc1nn2c(N3CCOCC3)cc(C)nc2c1-c1ccc(F)cc1 | 99.8% (inactive) | 99.8 | 98.4 | 104% (inactive) | 104 | 104 | 106% (inactive) | 98.6% (inactive) | 95.8% (inactive) | 101 | 94.9
14 | O=C(O)c1ccc2ccc3ccccc3c2c1 | 96.6% (inactive) | 94.2 | 95 | 99.5% (inactive) | 97.5 | 98.4 | 96.8% (inactive) | 105% (inactive) | 122% (inactive) | 121 | 121
15 | CCOC(=O)C1=C(c2ccccc2)NC(=S)NC1c1cc([N+](=O)[O-])ccc1OC (configuration not stated) | 94% (inactive) | 92.6 | 96.4 | 97.9% (inactive) | 97.6 | 97.2 | 96.2% (inactive) | 95.2% (inactive) | 99.7% (inactive) | 101 | 99.7
16 | O=C1C(Cl)=C(NCCc2ccccc2)C(=O)N1CCc1ccccc1 | 103% (inactive) | 103 | 104 | 106% (inactive) | 107 | 101 | 112% (inactive) | 103% (inactive) | 106% (inactive) | 106 | 106
17 | CCC(=O)c1ccc(N2CCN(C(=O)c3ccc(Br)cc3)CC2)c(F)c1 | 97.6% (inactive) | 97.6 | 94.4 | 115% (inactive) | 117 | 112 | 101% (inactive) | 96.1% (inactive) | 95.9% (inactive) | 97.4 | 93.2
18 | Cc1ccc(N2C(=O)C3C4C=CC(CNC(=S)N5CCN(c6ccccn6)CC5)(O4)C3C2=O)cc1 (configuration not stated) | 98.7% (inactive) | 99.6 | 98.6 | 113% (inactive) | 109 | 111 | 106% (inactive) | 105% (inactive) | 99.3% (inactive) | 100 | 96.8
19 | Cc1ccccc1Oc1ncnc2oc(-c3ccccc3)cc12 | 100% (inactive) | 98.9 | 101 | 96.7% (inactive) | 96 | 97.2 | 102% (inactive) | 97.2% (inactive) | 99.7% (inactive) | 99.1 | 96.1
20 | Oc1c(Br)cc(Br)cc1C=Nc1cccc2ncccc12 | 104% (inactive) | 93.9 | 98.6 | 125% (inactive) | 110 | 126 | 103% (inactive) | 95.7% (inactive) | 97.3% (inactive) | 99.2 | 89.5
21 | Cc1cc(C)c(C(=O)COC(=O)c2ccc([N+](=O)[O-])o2)cc1C | 100% (inactive) | 102 | 98.2 | 102% (inactive) | 102 | 104 | 101% (inactive) | 105% (inactive) | 100% (inactive) | 101 | 97.1
22 | CCCc1[nH]nc2c1C(c1ccc(O)c(OC)c1)C(C#N)=C(N)O2 (configuration not stated) | 103% (inactive) | 101 | 103 | 92.6% (inactive) | 94.1 | 93.1 | 107% (inactive) | 97.6% (inactive) | 103% (inactive) | 101 | 103
23 | COC(=O)COc1ccc(S(=O)(=O)N2CCc3ccccc3C2)cc1 | 101% (inactive) | 100 | 103 | 101% (inactive) | 102 | 101 | 97.8% (inactive) | 99.4% (inactive) | 99.1% (inactive) | 96.5 | 101
24 | COCCNC(=O)c1ccccc1-c1nc(-c2ccccc2Cl)no1 | 98% (inactive) | 97.1 | 98.9 | 101% (inactive) | 99.2 | 99.3 | 105% (inactive) | 96% (inactive) | 105% (inactive) | 105 | 103
25 | COc1ccccc1-c1nnc(NC(=O)c2ccc(S(=O)(=O)N(C)Cc3ccccc3)cc2)o1 | 100% (inactive) | 98.8 | 100 | 95.3% (inactive) | 95 | 94.6 | 104% (inactive) | 98.9% (inactive) | 97.8% (inactive) | 98.3 | 98
26 | COc1cc(NC(=O)c2cccc([N+](=O)[O-])c2)ccc1NC(=O)c1cc2ccccc2o1 | 98% (inactive) | 99.9 | 97.8 | 94.9% (inactive) | 98.2 | 95.1 | 101% (inactive) | 100% (inactive) | 107% (inactive) | 105 | 108
27 | CCCc1[nH]nc2c1C(c1ccccc1OCC)C(C#N)=C(N)O2 (configuration not stated) | 98.4% (inactive) | 99.5 | 98 | 99.8% (inactive) | 98.7 | 101 | 100% (inactive) | 102% (inactive) | 99.1% (inactive) | 96.5 | 98.7
